# Assay results reported in ChEMBL document CHEMBL4665634, “Inhibiting Aβ toxicity in Alzheimer's disease by a pyridine amine derivative” (Eur J Med Chem, 2019).
# Calls of active or inactive are those of the source. The rule behind the calls is not given here.
# Experiments:
# [1] = Disaggregation of Zn2+ induced fibrils of amyloid beta (1 to 40) assessed as appearance of small soluble fragments at 0.1 to 100 uM incubated for 24 hrs uranyl acetate staining-based by TEM analysis; settings: dose microM 0.1-100, time 24.0 hrs
# [2] = molecular target: T1, Amyloid-beta precursor protein (Homo sapiens, UniProt P05067); assay: Inhibition of self-induced amyloid beta (1 to 42) (unknown origin) aggregation assessed as decrease in negative band ellipticity and shift around 230 nm resulting in inhibition of beta-sheets formation at 80 uM incubated for 24 hrs by circular dichroism spectroscopy
# T1 sequence (P05067 whole entry): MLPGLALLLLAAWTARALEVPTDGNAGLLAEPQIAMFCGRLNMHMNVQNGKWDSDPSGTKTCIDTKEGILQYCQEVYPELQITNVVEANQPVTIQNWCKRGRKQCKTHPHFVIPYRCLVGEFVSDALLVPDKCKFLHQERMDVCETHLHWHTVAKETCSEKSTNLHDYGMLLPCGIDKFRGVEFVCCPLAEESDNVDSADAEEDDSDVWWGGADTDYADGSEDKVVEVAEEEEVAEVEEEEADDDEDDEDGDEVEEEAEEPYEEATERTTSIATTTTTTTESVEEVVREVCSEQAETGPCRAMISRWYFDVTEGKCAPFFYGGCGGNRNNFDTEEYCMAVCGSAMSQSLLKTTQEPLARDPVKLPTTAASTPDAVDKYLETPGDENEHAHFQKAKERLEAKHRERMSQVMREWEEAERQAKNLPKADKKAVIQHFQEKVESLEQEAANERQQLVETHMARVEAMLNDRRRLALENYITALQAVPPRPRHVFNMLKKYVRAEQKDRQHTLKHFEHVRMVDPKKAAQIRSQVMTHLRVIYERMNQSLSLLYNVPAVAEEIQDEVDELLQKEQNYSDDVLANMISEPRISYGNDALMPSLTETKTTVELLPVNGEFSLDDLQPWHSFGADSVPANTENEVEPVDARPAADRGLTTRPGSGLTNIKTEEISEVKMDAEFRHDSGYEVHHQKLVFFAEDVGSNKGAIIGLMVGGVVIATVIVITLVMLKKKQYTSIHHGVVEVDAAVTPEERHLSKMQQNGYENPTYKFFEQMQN
# In short: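 CD spectra taken on Aβ42 (40 µM). Metal ion (ZnCl2 or CuCl2, 40 µM) was preincubated 5 min at room temperature where present, then compound (80 µM) was added and incubated at 37 °C for 24 h. Spectra recorded 190–270 nm in a 1.0 cm quartz cell, bandwidth 0.1 nm, response time 10 s.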
# Caenorhabditis elegans [3] = assay: Reduction in 16 kDa amyloid beta species expression in Caenorhabditis elegans CL4176 at 50 uM after 48 hrs by Western blot analysis; type: functional
# In short: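 CL4176 raised on plates with compound (50 µM) at 15 °C to L3, then kept at 25 °C for 2 days. Worms sonicated in 0.1 M phosphate buffer, 16 µg protein run on 12% SDS-PAGE and blotted to PVDF. Probed with 6E10 (1:1000) and HRP anti-mouse secondary, with β-actin as the loading control.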
# Caenorhabditis elegans [4] = assay: Inhibition of AChE in Caenorhabditis elegans CL4176 assessed as enzyme activity at 25 uM after 48 hrs by DTNB reagent based colorimetric analysis (reference value: 272.49 +/- 14.6 units/L)
# In short: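 Transgenic CL4176 worms kept on NGM plates with compound (0, 25, 50, 100 µM) at 25 °C for 48 h. Lysates made by sonication in 0.1 M phosphate buffer pH 7.4 and centrifuged at 13000 rpm for 5 min. AChE activity in the supernatant was measured with a kit, read as absorbance at 412 nm, given in Units/L normalized to protein concentration, mean ± S.D.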
# [5] = molecular target: T1, Amyloid-beta precursor protein; assay: Inhibition of amyloid beta (1 to 42)-induced paralysis in transgenic Caenorhabditis elegans CL4176 expressing human amyloid beta (1 to 42) assessed as paralyzed worms at 50 uM treated for 49 hrs at 25 degreeC by microscopic analysis (reference value: 87 %); parameters: scale not given: the % may be the effect or the level left
# Mus musculus [6] = assay: Cognitive enhancing effect in APP/PS1 double mutant-transgenic C57BL/6 mouse model assessed as effect on escape latency time at 1 mg/kg, iv measured on day 5 by Morris water maze test (reference value: 50.08 +/- 17.95 sec); type: functional; settings: time 5 day
# Mus musculus [7] = assay: Cognitive enhancing effect in APP/PS1 double mutant-transgenic C57BL/6 mouse model assessed as time spent on target quadrant at 1 mg/kg, iv measured on day 6 by Morris water maze test (reference value: 11.77 +/- 5.28 sec); type: functional; settings: time 6 day
# Caenorhabditis elegans [8] = assay: Effect on skn-1 mRNA expression in Caenorhabditis elegans CL4176 at 50 uM by qRT-PCR analysis; type: functional
# In short: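 CL4176 qRT-PCR of skn-1 or sod-3. RNA extracted with Trizol, EvaGreen qRT-PCR run for 40 cycles (95 °C 5 s, 60 °C 5 s). Normalized to ama-1 by the 2^−ΔΔCt method. Three independent RNA/cDNA preparations, run in triplicate.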
# Caenorhabditis elegans [9] = assay: Upregulation of hsp-16.2 mRNA expression in Caenorhabditis elegans CL4176 at 50 uM by qRT-PCR analysis relative to control; type: functional
# In short: (§1)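 CL4176 worms treated with compound at 25 °C for 48 h (50, 100 µM for amy-1). RNA extracted with Trizol, cDNA made, EvaGreen qRT-PCR run for 40 cycles (95 °C 5 s, 60 °C 5 s). Normalized to ama-1 by the 2^−ΔΔCt method. Three independent preparations, samples in triplicate.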
# [10] = molecular target: T1, Amyloid-beta precursor protein; assay: Inhibition of amyloid beta (1 to 42)-induced paralysis in transgenic Caenorhabditis elegans GMC101 expressing human amyloid beta (1 to 42) assessed as paralyzed worms at 100 uM measured after 92 hrs by microscopic analysis relative to control; parameters: scale not given: the % may be the effect or the level left
# Caenorhabditis elegans [11] = assay: Reduction in Amyloid-beta deposits in transgenic Caenorhabditis elegans CL4176 using anti-Abeta 6E10/rhodamine-phalloidin at 50 to 100 uM after 48 hrs by immunostaining; type: functional; settings: dose microM 50-100, time 48.0 hrs
# In short: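 CL4176 L3 worms kept on compound plates (50, 100 µM) at 25 °C for 2 days. Fixed in 4% paraformaldehyde and permeabilized with 1% Triton X-100. Stained with 6E10 plus Alexa Fluor 488 secondary and rhodamine-phalloidin (1:4000). Confocal imaging at ex 488/em 500–530 nm and ex 543/em 565–605 nm.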
# Caenorhabditis elegans [12] = assay: Antioxidant activity in Caenorhabditis elegans CL4176 assessed as effect on ROS production at 100 uM and 15 to 25 degreeC after 48 hrs by H2DCF-DA probe based fluorescence assay ( Rvb = 33.68 %); type: functional
# [13] = molecular target: T1, Amyloid-beta precursor protein; assay: Inhibition of amyloid beta (1 to 42)-induced paralysis in transgenic Caenorhabditis elegans CL4176 L3 expressing human amyloid beta (1 to 42) assessed as reduction in fluorescence intensity at 50 to 200 uM incubated for 2 days by thiofavin-T based fluorescence microscopic analysis; settings: dose microM 50-200, time 2.0 day
# In short: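 CL4176 L3 worms kept on compound plates (50, 100, 200 µM) at 25 °C for 2 days. Stained with ThT (10 µM) for 5 min, held 2 h on NGM without OP50, then mounted on 2% agarose pads. Fluorescence imaged at ex 488/em 500–530 nm, in triplicate with 15–20 worms per group.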
# [14] = Disaggregation of Cu2+ induced fibrils of amyloid beta (1 to 40) assessed as appearance of small soluble fragments at 0.1 to 100 uM incubated for 24 hrs uranyl acetate staining-based by TEM analysis; settings: dose microM 0.1-100, time 24.0 hrs
# [15] = molecular target: T1, Amyloid-beta precursor protein; assay: Inhibition of amyloid beta (1 to 42)-induced paralysis in transgenic Caenorhabditis elegans GMC101 expressing human amyloid beta (1 to 42) assessed as paralyzed worms at 50 uM measured after 92 hrs by microscopic analysis relative to control; parameters: scale not given: the % may be the effect or the level left
# [16] = Inhibition of Zn2+ induced amyloid beta (1 to 40) aggregation assessed as appearance of granule like species at 0.1 to 100 uM incubated for 24 hrs uranyl acetate staining-based by TEM analysis; settings: dose microM 0.1-100, time 24.0 hrs
# [17] = Inhibition of Zn2+ induced amyloid beta (1 to 42) aggregation assessed as reduction in fibril formation incubated for 24 hrs in presence of Zn2+ by Thioflavin T based fluorometric assay
# In short: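 Aβ42 (20 µM) mixed with compound (0.1–100 µM), with or without Zn2+ (20 µM), in Tris-HCl pH 7.4, incubated at 37 °C for 24 h. ThT (5 µM) added, fluorescence read at ex 450/em 485 nm.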
# Caenorhabditis elegans [18] = assay: Upregulation of hsf-1 mRNA expression in Caenorhabditis elegans CL4176 at 50 uM by qRT-PCR analysis relative to control; type: functional; in short: as §1
# [19] = Solubility of the compound in water; type: physicochemical
# [20] = molecular target: T1, Amyloid-beta precursor protein; assay: Inhibition of amyloid beta (1 to 42)-induced paralysis in transgenic Caenorhabditis elegans CL4176 L3 expressing human amyloid beta (1 to 42) assessed as roller movement of worms by microscopic analysis
# Caenorhabditis elegans [21] = assay: Antioxidant activity in Caenorhabditis elegans CL4176 assessed as effect on juglone-induced ROS level by measuring relative fluorescence intensity at 50 uM and 15 to 25 degreeC after 48 hrs by H2DCF-DA probe based fluorescence assay ( Rvb = 74.23 %); type: functional
# Caenorhabditis elegans [22] = assay: Upregulation of hsp-60 mRNA expression in Caenorhabditis elegans CL4176 at 50 uM by qRT-PCR analysis relative to control; type: functional; in short: as §1
smiles,measurement,setting,value
Oc1cc(CN(Cc2ccccn2)Cc2ccccn2)cc(C[P+](c2ccccc2)(c2ccccc2)c2ccccc2)c1.[Br-],Activity,[1],Active
same,inhibition,[2],Active
same,Activity,Caenorhabditis elegans [3],Active
same,Activity,Caenorhabditis elegans [4],248 U/L
same,Activity,[5],74%
same,Time,Mus musculus [6],34.25 s
same,Time,Mus musculus [7],17.2 s
same,Activity,Caenorhabditis elegans [8],inactive
same,fold change (FC),Caenorhabditis elegans [9],2.15
same,Activity,[10],66%
same,Activity,Caenorhabditis elegans [11],Active
same,Activity,Caenorhabditis elegans [12],21.72%
same,inhibition,[13],Active
same,Activity,[14],Active
same,Activity,[15],74%
same,inhibition,[16],Active
same,IC50,[17],27.4 µM
same,inhibition,[17],Dose-dependent effect
same,fold change (FC),Caenorhabditis elegans [18],1.55
same,solubility,[19],Insoluble
same,Activity,[20],Active
same,Activity,Caenorhabditis elegans [21],48.97%
same,fold change (FC),Caenorhabditis elegans [22],1.59
